The values below come from ChEMBL document CHEMBL1143693, “Cancer chemopreventive effects of cycloartane-type and related triterpenoids in in vitro and in vivo models” (J Nat Prod, 2007).

Activity calls are given as the source filed them. No cut-off for these calls is given here.

Experiment [1] can be described thus: Scavenging activity against NO generation in human Chang liver cells assessed as inhibition of NOR1-activation at 350 nM relative to NOR1. The format is functional.
Experiment [2] concerns Human gammaherpesvirus 4. In words: Inhibition of TPA-induced Epstein-Barr virus early antigen activation in Raji cells after 48 hrs. It counts as functional, organism-based. Conditions: human gammaherpesvirus 4, Raji.
Experiment [3] has as its system Human gammaherpesvirus 4. Briefly: Inhibition of TPA-induced Epstein-Barr virus early antigen activation assessed as EBV-EA induction in Raji cells at 32 nM after 48 hrs relative to TPA; values are per cent of control. Conditions: human gammaherpesvirus 4, Raji.
Experiment [4] deals with Human gammaherpesvirus 4. In words: Inhibition of TPA-induced Epstein-Barr virus early antigen activation assessed as EBV-EA induction in Raji cells at 0.32 nM after 48 hrs relative to TPA; values are per cent of control. Conditions: human gammaherpesvirus 4, Raji.
For experiment [5], the system named is Human gammaherpesvirus 4. In words: Inhibition of TPA-induced Epstein-Barr virus early antigen activation assessed as EBV-EA induction in Raji cells at 3.2 nM after 48 hrs relative to TPA; values are per cent of control. Conditions: human gammaherpesvirus 4, Raji.
For experiment [6], the system named is Raji. In words: Cell viability of Raji cells at 320 nM. The format is functional, Homo sapiens.
For experiment [7], the species on record is Mus musculus. Briefly: Inhibition of TPA-induced skin tumor promotion in ICR mouse assessed as incidence of skin papilloma at 85 nmol after 10 weeks. The format is functional. An outline of the steps: (§1)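 Specific pathogen-free ICR mice, 15 per group, were initiated with DMBA and promoted with TPA, with or without 85 nmol compound. Papilloma incidence and mean papillomas per mouse were recorded up to 20 weeks of promotion. Groups were compared by Student's t-test.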

For experiment [8], the species on record is Mus musculus. In words: Inhibition of TPA-induced skin tumor promotion in ICR mouse assessed as reduction in number of skin papillomas at 85 nmol. It counts as functional, organism-based. In a few lines: as §1
The species named for experiment [9] is Mus musculus. Briefly: Inhibition of TPA-induced skin tumor promotion in ICR mouse assessed as incidence of skin papilloma at 85 nmol after 20 weeks. It counts as functional. Particulars: values are per cent of control. In a few lines:
as §1

For experiment [10], the system named is Human gammaherpesvirus 4. Briefly: Inhibition of TPA-induced Epstein-Barr virus early antigen activation assessed as EBV-EA induction in Raji cells at 320 nM after 48 hrs relative to TPA; values are per cent of control. Conditions: human gammaherpesvirus 4, Raji.

The IC50 is the midpoint of a concentration-inhibition curve. Lower therefore signals greater potency in that assay. As for `CC(C)C(O)(CO)CC[C@@H](C)[C@H]1CC[C@@]2(C)[C@@H]3CC[C@H]4C(C)(C)[C@@H](O)CC[C@@]45C[C@@]35CC[C@]12C` (stereo partly drawn), the figures for the Activity in experiment [1] and in experiment [6] were 2.2 and 70%, respectively. The compound also showed an IC50 in experiment [2] of 6.1 nM. The level, % of control at 0.032 µM in experiment [3] came to 13%. For the same compound, the level, % of control at 0.00032 µM in [4] turned out to be 81%. Besides, in experiment [5], the level, % of control at 0.0032 µM is 63.2%. Besides, the Papilloma incidence % in experiment [7] stood at 20%. Also, in experiment [8], the outcome was Active. Also, the “response, % of control” value in experiment [9] is listed as 80%. The level, % of control at 0.32 µM in [10] worked out at 0%.
In the case of `COCC(O)(CC[C@@H](C)[C@H]1CC[C@@]2(C)[C@@H]3CC[C@H]4C(C)(C)[C@@H](O)CC[C@@]45C[C@@]35CC[C@]12C)C(C)C` (stereo partly drawn), the results for the Activity in [1] and in experiment [6] were 2.1 and 70%, respectively. In addition, in experiment [2], the IC50 turned out to be 6.7 nM. The level, % of control at 0.032 µM in experiment [3] worked out at 15.2%. Moreover, in experiment [4], the level, % of control at 0.00032 µM worked out at 83.1%. Further, in experiment [5], the level, % of control at 0.0032 µM was found to be 65.4%. Also, in [7], the Papilloma incidence % was determined as 27%. The result in experiment [8] was Active. In addition, the “response, % of control” value in [9] was 87%. Besides, in experiment [10], the level, % of control at 0.32 µM turned out to be 0%.
Consider `C=C(CC[C@@H](C)[C@H]1CC[C@@]2(C)[C@@H]3CC[C@H]4C(C)(C)C(=O)CC[C@@]45C[C@@]35CC[C@]12C)C(C)C`, for which the figures for the Activity in [1] and in experiment [6] were 1.9 and 70%, respectively. In [2], this compound showed an IC50 of 9.2 nM. Also, the level, % of control at 0.032 µM in experiment [3] stood at 26.4%. Besides, the level, % of control at 0.00032 µM in experiment [4] is 96.1%. Besides, the level, % of control at 0.0032 µM in [5] was found to be 73.5%. In experiment [10], the level, % of control at 0.32 µM worked out at 3.1%.
Take `C=C(C)[C@@H](CC)CC[C@@H](C)[C@H]1CC[C@@]2(C)[C@@H]3CC[C@H]4C(C)(C)[C@@H](O)CC[C@@]45C[C@@]35CC[C@]12C` [POLYSTHICOL (24S)]: the results for the Activity in [1] and in experiment [6] were 2 and 70%, respectively. The IC50 in [2] amounted to 8.8 nM. The level, % of control at 0.032 µM in [3] worked out at 28.9%. The level, % of control at 0.00032 µM in experiment [4] is 93.1%. The level, % of control at 0.0032 µM in [5] stood at 69.1%. In experiment [10], the level, % of control at 0.32 µM was found to be 0%.
On to `C[C@H](CCC(O)C(C)(C)O)[C@H]1CC[C@@]2(C)[C@@H]3CC[C@H]4C(C)(C)C(=O)CC[C@@]45C[C@@]35CC[C@]12C` (stereo partly drawn), for which the figures for the Activity in [1] and in experiment [6] were 2 and 70%, respectively. The compound further had an IC50 in [2] of 7.4 nM. Also, in [3], the level, % of control at 0.032 µM was found to be 19.1%. In experiment [4], the level, % of control at 0.00032 µM was 88.4%. Moreover, the level, % of control at 0.0032 µM in experiment [5] came out at 66.8%. Also, the level, % of control at 0.32 µM in experiment [10] came to 0%.
Turning to `CC(=O)O[C@H]1CC[C@]23C[C@]24CC[C@]2(C)[C@@H]([C@H](C)CCC=C(C)C)CC[C@@]2(C)[C@@H]4CC[C@H]3C1(C)C` [CYCLOARTENOL ACETATE], the figures for the Activity in [1] and in experiment [6] were 1.8 and 70%, respectively. For the same compound, the IC50 in experiment [2] turned out to be 10.1 nM. Moreover, the level, % of control at 0.032 µM in experiment [3] was 32.3%. In addition, in experiment [4], the level, % of control at 0.00032 µM was 96.9%. Also, in [5], the level, % of control at 0.0032 µM was determined as 73.1%. In experiment [10], the level, % of control at 0.32 µM amounted to 0%.
As for `C=C(CC[C@@H](C)[C@H]1CC[C@@]2(C)[C@@H]3CC[C@H]4C[C@@H](O)CC[C@@]45C[C@@]35CC[C@]12C)C(C)C`, the Activity in experiment [1] is 1.5; in experiment [6], 70%. For the same compound, the IC50 in [2] was determined as 9.5 nM. For the same compound, in experiment [3], the level, % of control at 0.032 µM was determined as 30.5%. Besides, the level, % of control at 0.00032 µM in [4] stood at 95.8%. In addition, the level, % of control at 0.0032 µM in [5] came out at 72.7%. Further, in experiment [10], the level, % of control at 0.32 µM came to 0%.
`CC(C)CCC[C@@H](C)[C@H]1CC[C@@]2(C)[C@@H]3CC[C@H]4C[C@@H](O)CC[C@@]45C[C@@]35CC[C@]12C` [POLLINASTANOL]: the Activity in experiment [1] was determined as 1.5; in experiment [6] it was 70%. Moreover, in [2], the IC50 is 9.9 nM. Also, in experiment [3], the level, % of control at 0.032 µM was 31.7%. Besides, in experiment [4], the level, % of control at 0.00032 µM was 95.9%. Further, the level, % of control at 0.0032 µM in [5] was 73.1%. In addition, the level, % of control at 0.32 µM in experiment [10] came out at 0%.
For `CC(C)CCC[C@@H](C)[C@@H]1CC[C@@]2(C)[C@@H]3CC[C@H]4C(C)(C)[C@@H](O)CC[C@@]45C[C@@]35CC[C@]12C`, the Activity in [1] is given as 1.6; in experiment [6], 70%. In experiment [2], this compound returned a half-maximal inhibitory concentration (IC50) of 9.4 nM. Also, the level, % of control at 0.032 µM in [3] was 30.8%. Besides, the level, % of control at 0.00032 µM in [4] was found to be 94.2%. Further, in [5], the level, % of control at 0.0032 µM worked out at 71.2%. Besides, the level, % of control at 0.32 µM in experiment [10] was 0%.
Take `C[C@@H]1[C@@H](O)CC[C@]23C[C@]24CC[C@]2(C)[C@@H]([C@H](C)CC[C@H](O)C(C)(C)O)CC[C@@]2(C)[C@@H]4CC[C@@H]13`: the Activity was determined as 1.7 in experiment [1] and 70% in experiment [6]. Also, the IC50 in experiment [2] is 6.7 nM. In addition, the level, % of control at 0.032 µM in [3] was 17.1%. Further, in experiment [4], the level, % of control at 0.00032 µM turned out to be 88.8%. Further, the level, % of control at 0.0032 µM in experiment [5] stood at 61.3%. Moreover, the level, % of control at 0.32 µM in [10] came out at 0%.
As to `COc1cc(/C=C/C(=O)O[C@H]2CC[C@]34C[C@]35CC[C@]3(C)[C@@H]([C@H](C)CCC=C(C)C)CC[C@@]3(C)[C@@H]5CC[C@H]4C2(C)C)ccc1O` [GAMMA ORYZANOL], the Activity in [1] turned out to be 1.5; in experiment [6] it was 70%. Moreover, the IC50 in experiment [2] was found to be 15.9 nM. Further, the level, % of control at 0.032 µM in experiment [3] was found to be 56%. Besides, the level, % of control at 0.00032 µM in [4] came to 100%. In addition, in experiment [5], the level, % of control at 0.0032 µM was determined as 84.7%. In experiment [10], the level, % of control at 0.32 µM was found to be 19.7%.
